Source: ChEMBL document CHEMBL1148734, “Structure-activity relationships of phenyl-furanyl-rhodanines as inhibitors of RNA polymerase with antibacterial activity on biofilms” (J Med Chem, 2007)
In brackets after ≈: the same amount, converted by molar mass. Activity calls are given as the source filed them. No cut-off for these calls is given here.

Columns and labels:
[1] = tested on: Staphylococcus epidermidis; test: Antibacterial activity against Staphylococcus epidermidis CIP 105777; type: functional
[2] = tested on: Escherichia coli; test: Antibacterial activity against Escherichia coli tolC CGSC 5633; type: functional
[3] = tested on: Escherichia coli; test: Inhibition of RNA polymerase sigma-70 transcription in Escherichia coli at 10 uM; type: functional
[4] = tested on: CHO; test: Cytotoxicity against CHO cells; type: cell-based, Cricetulus griseus; conditions: chinese hamster
In short: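 CHO cells grown in RPMI with 5% fetal calf serum, then exposed to compounds 24 h at 37 °C without serum. MTT added at 300 µg/mL final, 3 h at 37 °C dark; acidified isopropanol added, 1 h at room temperature; OD at 595 nm.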

[5] = Inhibition of Escherichia coli RNA polymerase sigma-70 factor
[6] = tested on: Staphylococcus aureus; test: Antibacterial activity against multidrug resistant Staphylococcus aureus 49589; type: functional
In short: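 Broth microdilution MIC following CLSI. Compounds were predissolved in DMSO and tested as serial 2-fold dilutions at final 100 to 0.4 µg/mL. Inoculum was 5 × 10⁵ CFU/mL, and plates were read after 18 h at 37 °C.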

[7] = tested on: Staphylococcus aureus; test: Antibacterial activity against Staphylococcus aureus CIP 76.25; type: functional
[8] = tested on: Staphylococcus epidermidis; test: Antibacterial activity against Staphylococcus epidermidis RP62A; type: functional
[9] = tested on: Staphylococcus epidermidis; test: Antibacterial activity against Staphylococcus epidermidis 40004; type: functional
[10] = tested on: Staphylococcus epidermidis; test: Antibacterial activity against Staphylococcus epidermidis 48155; type: functional
[11] = tested on: Streptococcus pneumoniae; test: Antibacterial activity against Streptococcus pneumoniae CIP 103566; type: functional
[12] = tested on: Clostridioides difficile; test: Antibacterial activity against Clostridium difficile DSM 1296; type: functional
[13] = tested on: Bacillus anthracis; test: Antibacterial activity against Bacillus anthracis 9131; type: functional

Compound	MIC [1]	MIC [2]	inhibition at 10 µM [3]	Activity [4]	also measured
O=C1NC(=O)/C(=C/c2ccc(-c3ccc(C(=O)O)cc3)o2)N1	≥ 100 µg/mL	≥ 100 µg/mL	55%	>= 100 ug ml-1	–
C=CCN1C(=O)/C(=C/c2cccc(C(=O)O)c2)SC1=S	≥ 100 µg/mL	≥ 100 µg/mL	–	–	IC50 [5]: ≥ 100 µM
CC[C@H]1OC(=O)[C@H](C)[C@@H](O[C@H]2C[C@@](C)(OC)[C@@H](O)[C@H](C)O2)[C@H](C)[C@@H](O[C@@H]2O[C@H](C)C[C@H](N(C)C)[C@H]2O)[C@](C)(O)C[C@@H](C)C(=O)[C@H](C)[C@@H](O)[C@]1(C)O	–	–	–	–	Activity [6]: inactive
C=CCN1C(=O)/C(=C/c2ccc(-c3ccc(OP(=O)(O)O)cc3)o2)SC1=S	≥ 100 µg/mL	≥ 100 µg/mL	–	50 µg/mL	–
CC1(C)S[C@@H]2[C@H](NC(=O)[C@H](N)c3ccc(O)cc3)C(=O)N2[C@H]1C(=O)O	–	–	–	–	Activity [6]: inactive
C=CCN1C(=O)/C(=C/c2ccc(-c3cccc(C(F)(F)F)c3)o2)SC1=S	≥ 100 µg/mL	≥ 100 µg/mL	–	>= 100 ug ml-1	–
O=C(O)CN1C(=O)/C(=C/c2ccc(-c3cccc(C(=O)O)c3)o2)SC1=S	≥ 100 µg/mL	≥ 100 µg/mL	17%	>= 100 ug ml-1	–
C=CCN1C(=O)/C(=C/c2c[nH]c3c(C(=O)O)cccc23)SC1=S	25 µg/mL (≈ 72.6 µM)	≥ 100 µg/mL	95%	>= 100 ug ml-1	MIC [7]: 50 µg/mL (≈ 145 µM); MIC [6]: 50 µg/mL (≈ 145 µM); MIC [8]: 25 µg/mL (≈ 72.6 µM); MIC [9]: 25 µg/mL (≈ 72.6 µM); MIC [10]: 25 µg/mL (≈ 72.6 µM); MIC [11]: 50 µg/mL (≈ 145 µM); MIC [12]: 25 µg/mL (≈ 72.6 µM); MIC [13]: 12.5 µg/mL (≈ 36.3 µM)
CC(=O)/N=C1\NC(=O)/C(=C/c2ccc(-c3ccc(C(=O)O)cc3)o2)S1	≥ 100 µg/mL	≥ 100 µg/mL	98%	>= 100 ug ml-1	–
C=CCN1C(=O)/C(=C/c2cc(C)n(CC)c2C)SC1=S	≥ 100 µg/mL	≥ 100 µg/mL	5%	–	IC50 [5]: ≥ 100 µM
CC1COc2c(N3CCN(C)CC3)c(F)cc3c(=O)c(C(=O)O)cn1c23 (centres undefined)	–	–	–	–	Activity [6]: inactive
C=CCN1C(=O)/C(=C/c2ccc(-c3ccccc3)o2)SC1=S	≥ 100 µg/mL	3.13 µg/mL (≈ 9.56 µM)	46%	>= 100 ug ml-1	MIC [7]: ≥ 100 µg/mL; MIC [6]: ≥ 100 µg/mL; MIC [8]: ≥ 100 µg/mL; MIC [11]: ≥ 100 µg/mL; MIC [12]: ≥ 100 µg/mL; MIC [13]: 0.78 µg/mL (≈ 2.38 µM)
CCN1CCN(C(=O)N[C@@H](C(=O)N[C@@H]2C(=O)N3[C@@H]2SC(C)(C)[C@@H]3C(=O)O)c2ccccc2)C(=O)C1=O	–	–	–	–	Activity [6]: inactive
CN1C(=O)/C(=C/c2ccc(-c3cccc(C(=O)O)c3)o2)SC1=S	> 100 µg/mL	> 100 µg/mL	89%	>= 100 ug ml-1	–
C=CCN1C(=O)/C(=C/c2ccc(-c3ccccc3C(=O)O)o2)SC1=S	≥ 100 µg/mL	≥ 100 µg/mL	72%	>= 100 ug ml-1	–
C=CCN1C(=O)/C(=C/c2ccc(-c3ccc(C(=O)NO)cc3)o2)SC1=S	≥ 100 µg/mL	25 µg/mL (≈ 64.7 µM)	100%	>= 100 ug ml-1	MIC [7]: ≥ 100 µg/mL; MIC [6]: ≥ 100 µg/mL; MIC [8]: ≥ 100 µg/mL; MIC [11]: 25 µg/mL (≈ 64.7 µM); MIC [12]: ≥ 100 µg/mL; MIC [13]: 50 µg/mL (≈ 129 µM)
Cc1nnc(SCC2=C(C(=O)O)N3C(=O)[C@@H](NC(=O)Cn4cnnn4)[C@H]3SC2)s1	–	–	–	–	Activity [6]: inactive
C=CCN1C(=O)/C(=C/c2cccc(-c3cccc(C(=O)O)c3)c2)SC1=S	25 µg/mL (≈ 65.5 µM)	≥ 100 µg/mL	26%	>= 100 ug ml-1	MIC [7]: ≥ 100 µg/mL; MIC [6]: 25 µg/mL (≈ 65.5 µM); MIC [8]: 25 µg/mL (≈ 65.5 µM); MIC [9]: 50 µg/mL (≈ 131 µM); MIC [10]: 50 µg/mL (≈ 131 µM); MIC [11]: ≥ 100 µg/mL; MIC [12]: 12.5 µg/mL (≈ 32.8 µM); MIC [13]: 12.5 µg/mL (≈ 32.8 µM)
CC1(C)S[C@@H]2[C@H](NC(=O)Cc3ccccc3)C(=O)N2[C@H]1C(=O)O	–	–	–	–	Activity [6]: inactive
O=C1NC(=S)S/C1=C\c1ccc(-c2ccc(C(=O)O)cc2)o1	≥ 100 µg/mL	≥ 100 µg/mL	82%	>= 100 ug ml-1	–
C=CCN1C(=O)/C(=C/c2ccc(-c3ccc(C(N)=O)cc3)o2)SC1=S	≥ 100 µg/mL	1.56 µg/mL (≈ 4.21 µM)	102%	>= 100 ug ml-1	MIC [7]: ≥ 100 µg/mL; MIC [6]: ≥ 100 µg/mL; MIC [8]: ≥ 100 µg/mL; MIC [11]: ≥ 100 µg/mL; MIC [12]: ≥ 100 µg/mL; MIC [13]: 12.5 µg/mL (≈ 33.7 µM)
C=CCN1C(=O)/C(=C/c2ccc(-c3ccc(S(=O)(=O)O)cc3)o2)SC1=S	≥ 100 µg/mL	≥ 100 µg/mL	9%	>= 100 ug ml-1	–
COCCN1C(=O)N/C(=C\c2ccc(-c3cccc(C(=O)O)c3)o2)C1=O	≥ 100 µg/mL	≥ 100 µg/mL	85%	>= 100 ug ml-1	–
C=CCN1C(=O)S/C(=C\c2ccc(-c3ccc(C(=O)O)cc3)o2)C1=O	≥ 100 µg/mL	≥ 100 µg/mL	75%	>= 100 ug ml-1	–
